Laboratory results: ChEMBL document CHEMBL1144474, “Synthesis and anti-HIV-1 activity evaluation of 5-alkyl-2-alkylthio-6-(arylcarbonyl or alpha-cyanoarylmethyl)-3,4-dihydropyrimidin-4(3H)-ones as novel non-nucleoside HIV-1 reverse transcriptase inhibitors” (J Med Chem, 2007)

System: not listed separately
Assay: Cytotoxicity against MT4 cells after 4 days by MTT method
Format: cell-based
Conditions: human
In short: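 Uninfected MT-4 cells were run in parallel with the infected cultures across a range of compound concentrations (DMSO stocks, 50 mM or higher). After 4 days at 37 °C, viability was read by MTT. CC₅₀ is the concentration that cuts normal cell viability by 50%.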

Row | SMILES | CC50 at 96 h [µM]
1 | C#CCSc1nc(C(C#N)c2cccc3ccccc23)c(C)c(=O)[nH]1 (stereo unspecified) | 46.1
2 | CC(C)c1c(C(C#N)c2cccc3ccccc23)nc(SC2CCCC2)[nH]c1=O (stereo unspecified) | 7.32
3 | CCc1c(C(C#N)c2ccccc2)nc(SCc2ccc([N+](=O)[O-])cc2)[nH]c1=O (stereo unspecified) | 34.2
4 | Cc1c(C(C#N)c2cccc3ccccc23)nc(SC2CCCC2)[nH]c1=O (stereo unspecified) | 49.4
5 | Cc1c(C(C#N)c2cccc3ccccc23)nc(SCC(=O)c2ccccc2)[nH]c1=O (stereo unspecified) | 164
6 | CCSc1nc(C(=O)c2cccc3ccccc23)cc(=O)[nH]1 | 242
7 | CC(C)Sc1nc(C(C#N)c2cccc3ccccc23)cc(=O)[nH]1 (stereo unspecified) | 53.2
8 | CCc1c(C(=O)c2ccccc2)nc(SC2CCCC2)[nH]c1=O | 60.4
9 | CCc1c(C(=O)c2cccc3ccccc23)nc(SC(C)C)[nH]c1=O | 179
10 | Cc1c(C(=O)c2ccccc2)nc(SC(C)C)[nH]c1=O | 263
11 | N#CC(c1cc(=O)[nH]c(SC2CCCC2)n1)c1cccc2ccccc12 (stereo unspecified) | 22.8
12 | CCc1c(C(C#N)c2cccc3ccccc23)nc(SC(C)C)[nH]c1=O (stereo unspecified) | > 344
13 | CCSc1nc(C(=O)c2ccccc2)cc(=O)[nH]1 | 247
14 | C=CCSc1nc(C(=O)c2cccc3ccccc23)c(CC)c(=O)[nH]1 | 210
15 | CCc1c(C(C#N)c2ccccc2)nc(SC(C)C)[nH]c1=O (stereo unspecified) | 58
16 | C#CCSc1nc(C(=O)c2cccc3ccccc23)c(C)c(=O)[nH]1 | 124
17 | C#CCSc1nc(C(C#N)c2cccc3ccccc23)c(CC)c(=O)[nH]1 (stereo unspecified) | 48
18 | Cc1c(C(C#N)c2ccccc2)nc(SC(C)C)[nH]c1=O (stereo unspecified) | 10.8

System: not listed separately
Assay: Cytotoxicity against mock-infecected human PBMC
Format: cell-based
Conditions: mock-infected PBMC

Row | SMILES | CC50 [µM]
19 | Cc1c(C(C#N)c2cccc3ccccc23)nc(SCC(=O)c2ccccc2)[nH]c1=O (stereo unspecified) | 69.9
20 | CCc1c(C(C#N)c2cccc3ccccc23)nc(SC(C)C)[nH]c1=O (stereo unspecified) | > 68.9

System: Human immunodeficiency virus 1
Assay: Antiviral activity against wild type HIV1 3B in MT4 cells after 4 days by MTT method
Format: functional, organism-based
Conditions: Human immunodeficiency virus 1, 3B, MT4, 96 h
In short: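 MT-4 cells at 1 × 10⁵ cells/mL infected with HIV-1 IIIB (titrated as CCID₅₀) at MOI 0.02, then plated right away into serial compound dilutions (DMSO stocks, 50 mM or higher). After 4 days at 37 °C, viable cells were counted by MTT. IC₅₀ is the concentration giving 50% protection from viral cytopathogenicity.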

Row | SMILES | IC50 [µM]
21 | C#CCSc1nc(C(C#N)c2cccc3ccccc23)c(C)c(=O)[nH]1 (stereo unspecified) | 2.7
22 | CC(C)c1c(C(C#N)c2cccc3ccccc23)nc(SC2CCCC2)[nH]c1=O (stereo unspecified) | 1.34
23 | CCc1c(C(C#N)c2ccccc2)nc(SCc2ccc([N+](=O)[O-])cc2)[nH]c1=O (stereo unspecified) | 1.33
24 | Cc1c(C(C#N)c2cccc3ccccc23)nc(SC2CCCC2)[nH]c1=O (stereo unspecified) | 0.8
25 | Cc1c(C(C#N)c2cccc3ccccc23)nc(SCC(=O)c2ccccc2)[nH]c1=O (stereo unspecified) | 0.09
26 | CCSc1nc(C(=O)c2cccc3ccccc23)cc(=O)[nH]1 | 37.6
27 | CC(C)Sc1nc(C(C#N)c2cccc3ccccc23)cc(=O)[nH]1 (stereo unspecified) | 0.66
28 | CCc1c(C(=O)c2ccccc2)nc(SC2CCCC2)[nH]c1=O | 4.69
29 | CCc1c(C(=O)c2cccc3ccccc23)nc(SC(C)C)[nH]c1=O | 6.79
30 | Cc1c(C(=O)c2ccccc2)nc(SC(C)C)[nH]c1=O | 2.05
31 | N#CC(c1cc(=O)[nH]c(SC2CCCC2)n1)c1cccc2ccccc12 (stereo unspecified) | > 22.8
32 | CCc1c(C(C#N)c2cccc3ccccc23)nc(SC(C)C)[nH]c1=O (stereo unspecified) | 0.24
33 | CCSc1nc(C(=O)c2ccccc2)cc(=O)[nH]1 | > 247
34 | C=CCSc1nc(C(=O)c2cccc3ccccc23)c(CC)c(=O)[nH]1 | 16.9
35 | CCc1c(C(C#N)c2ccccc2)nc(SC(C)C)[nH]c1=O (stereo unspecified) | 0.64
36 | C#CCSc1nc(C(=O)c2cccc3ccccc23)c(C)c(=O)[nH]1 | > 124
37 | C#CCSc1nc(C(C#N)c2cccc3ccccc23)c(CC)c(=O)[nH]1 (stereo unspecified) | 4.85
38 | Cc1c(C(C#N)c2ccccc2)nc(SC(C)C)[nH]c1=O (stereo unspecified) | 0.002

System: Human immunodeficiency virus 1
Assay: Antiviral activity against HIV1 3B in human PBMC assessed by measuring p24 antigen production after 7 days by ELISA
Format: functional, organism-based
Conditions: Human immunodeficiency virus 1, 3B, 168 h
In short: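 Donor PBMCs were isolated by density centrifugation, stimulated with PHA for 3 days and washed in PBS. Cells (2 × 10⁵/200 µL) were plated in serial compound dilutions and infected with HIV at 1000 CCID₅₀ per mL. On day 4, medium was partly replaced with fresh medium containing compound. p24 antigen in the supernatant was measured by ELISA on day 7.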

Row | SMILES | IC50 [µM]
39 | Cc1c(C(C#N)c2cccc3ccccc23)nc(SCC(=O)c2ccccc2)[nH]c1=O (stereo unspecified) | 0.99
40 | CCc1c(C(C#N)c2cccc3ccccc23)nc(SC(C)C)[nH]c1=O (stereo unspecified) | 1.66

System: not listed separately
Assay: Selectivity index, CC50 for MT4 cells/IC50 for HIV1 3B
Format: functional
Conditions: not given
In short: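 Ratio of CC₅₀ in uninfected MT-4 cells to IC₅₀ against HIV-1 IIIB cytopathogenicity in MT-4 cells. Both values come from the 4-day, 37 °C MTT read-out, run in parallel.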

Row | SMILES | Ratio CC50/IC50
41 | C#CCSc1nc(C(C#N)c2cccc3ccccc23)c(C)c(=O)[nH]1 (stereo unspecified) | 17
42 | CC(C)c1c(C(C#N)c2cccc3ccccc23)nc(SC2CCCC2)[nH]c1=O (stereo unspecified) | 5
43 | CCc1c(C(C#N)c2ccccc2)nc(SCc2ccc([N+](=O)[O-])cc2)[nH]c1=O (stereo unspecified) | 26
44 | Cc1c(C(C#N)c2cccc3ccccc23)nc(SC2CCCC2)[nH]c1=O (stereo unspecified) | 61
45 | Cc1c(C(C#N)c2cccc3ccccc23)nc(SCC(=O)c2ccccc2)[nH]c1=O (stereo unspecified) | 1500
46 | CCSc1nc(C(=O)c2cccc3ccccc23)cc(=O)[nH]1 | 6
47 | CC(C)Sc1nc(C(C#N)c2cccc3ccccc23)cc(=O)[nH]1 (stereo unspecified) | 82
48 | CCc1c(C(=O)c2ccccc2)nc(SC2CCCC2)[nH]c1=O | 13
49 | CCc1c(C(=O)c2cccc3ccccc23)nc(SC(C)C)[nH]c1=O | 26
50 | Cc1c(C(=O)c2ccccc2)nc(SC(C)C)[nH]c1=O | 128
51 | N#CC(c1cc(=O)[nH]c(SC2CCCC2)n1)c1cccc2ccccc12 (stereo unspecified) | <1
52 | CCc1c(C(C#N)c2cccc3ccccc23)nc(SC(C)C)[nH]c1=O (stereo unspecified) | >1400
53 | Cc1c(Sc2ccccc2)n(COCCO)c(=O)[nH]c1=O [HEPT] | 80
54 | CCSc1nc(C(=O)c2ccccc2)cc(=O)[nH]1 | <1
55 | C=CCSc1nc(C(=O)c2cccc3ccccc23)c(CC)c(=O)[nH]1 | 12
56 | CCc1c(C(C#N)c2ccccc2)nc(SC(C)C)[nH]c1=O (stereo unspecified) | 91
57 | C#CCSc1nc(C(=O)c2cccc3ccccc23)c(C)c(=O)[nH]1 | <1
58 | C#CCSc1nc(C(C#N)c2cccc3ccccc23)c(CC)c(=O)[nH]1 (stereo unspecified) | 10
59 | Cc1c(C(C#N)c2ccccc2)nc(SC(C)C)[nH]c1=O (stereo unspecified) | 4600

System: not listed separately
Assay: Selectivity index, CC50 for PBMC/IC50 for HIV1 3B
Format: functional
Conditions: not given

Row | SMILES | Ratio CC50/IC50
60 | Cc1c(C(C#N)c2cccc3ccccc23)nc(SCC(=O)c2ccccc2)[nH]c1=O (stereo unspecified) | 70
61 | CCc1c(C(C#N)c2cccc3ccccc23)nc(SC(C)C)[nH]c1=O (stereo unspecified) | >41
